# Screening results: PubChem, Sanford-Burnham Center for Chemical Genomics
# The list is not random: actives were taken first. Their share in the collection is about 3%.
# UBC13 polyUb – blocks human UBC13 polyubiquitin chain formation. TR-FRET. inhibition, % at 20 µM. 330,000 compounds, 0.47% hits. AID 485273; in the data active means inhibition above about 45%, passing the limit was not always enough
# Target sequence (P61088 whole entry, looked up): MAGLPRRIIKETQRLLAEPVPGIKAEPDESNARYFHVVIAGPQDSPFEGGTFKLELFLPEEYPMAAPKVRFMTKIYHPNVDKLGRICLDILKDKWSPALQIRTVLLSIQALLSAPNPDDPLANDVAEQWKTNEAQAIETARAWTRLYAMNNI
# SENP8 block-1 – inhibitors of human SENP8 protease | Q96LD8 | recombinant SENP8, Nedd8 substrate fluorescence | inhibition, % at 20 µM | 360,000 compounds, 0.64% hits | AID 602440; in the data active means inhibition mostly above about 40%, no sharp cut-off; inactive means mostly below about 27%
# Apaf1 inhib – blocks human Apaf-1 apoptosome activity. O14727. 330,000 compounds, 0.71% hits. AID 489030. inhibition, % at 20 µM. reconstituted apoptosome caspase-3 activity, DEVD-Rh110 fluorescence; active means inhibition of at least 40% at 20 µM;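 further: plate controls were DMSO wells for no effect and DEVD-CHO caspase inhibitor wells for full effect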
#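 Assay system: Apoptosome proteins | Medium: pH 7.5 Hepes buffer with CHAPS, BSA, DTT | Also added: Cytochrome c and DEVD-Rh110 substrate | Times: 30 min plus 50 min, RT | Detection: Rhodamine 110 fluorescence at Ex 480/Em 540 nm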
# SENP6 block – blocks the human protease SENP6 | Q9GZR1 | Recombinant SENP6 catalytic domain, aminoluciferin luminescence | inhibition, % at 10 µM | 330,000 compounds, 1.8% hits;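 active means inhibition above about 50% at the single tested dose, limit read from the data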;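 further: plate controls were DMSO wells with enzyme for no effect and DMSO wells lacking enzyme for full effect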
# SENP7 block – blocks the human protease SENP7; Q9BQF6; recombinant SENP7, Z-RLRGG-aminoluciferin luminescence, 40 min; inhibition, % at 5 µM; 330,000 compounds, 1.5% hits;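 active means inhibition above about 50% at the single test dose, limit read from the data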;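 further: plate controls were DMSO with enzyme for no effect and no enzyme buffer wells for full effect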
# SENP8 block-2 – inhibitors of human SENP8 protease; Q96LD8; 330,000 compounds, 1.2% hits; AID 2540; purified SENP8, Z-RLRGG-aminoluciferin cleavage, luminescence; inhibition, % at 10 µM; in the data active means inhibition above about 50%
# SENP8 confirm – human SENP8 inhibition, confirmed. shares compounds with SENP7 block. Recombinant SENP8, Z-RLRGG-aminoluciferin luminescence, 60 min. inhibition, % at 12.5 µM. 6,200 compounds, 40% hits;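 active means mean inhibition across replicates above about 50%, limit read from the data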
# SENP6 conf – confirmation of human SENP6 protease inhibitors. inhibition, % at 12.5 µM. AID 488915. shares compounds with SENP7 block. recombinant SENP6, Z-RLRGG-aminoluciferin luminescence. 6,200 compounds, 58% hits
# SENP7 conf – human SENP7 inhibition, confirmed. shares compounds with SENP7 block. recombinant SENP7, Z-RLRGG-aminoluciferin luminescence, 40 min. inhibition, % at 12.5 µM. 6,200 compounds, 69% hits. AID 488917
# Casp3 select – caspase-3 inhibition (SENP selectivity assay); shares compounds with SENP7 block; 6,200 compounds, 60% hits; inhibition, % at 12.5 µM; purified caspase-3, Z-DEVD-aminoluciferin luminescence, 60 min; AID 488918;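 active means mean inhibition above about 50%, limit read from the data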;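 further: plate controls were enzyme with DMSO for no effect and wells without caspase-3 for full effect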
# Target sequence (P42574 28-227 limits assumed): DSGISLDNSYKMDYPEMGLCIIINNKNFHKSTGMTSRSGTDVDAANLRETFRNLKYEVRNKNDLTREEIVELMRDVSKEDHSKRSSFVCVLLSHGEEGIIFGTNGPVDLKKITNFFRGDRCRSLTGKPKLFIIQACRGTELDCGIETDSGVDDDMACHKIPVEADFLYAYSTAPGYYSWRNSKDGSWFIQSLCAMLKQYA
# SENP luc ctr – interferes with luciferase luminescence in SENP counter-screen; shares compounds with SENP7 block; Pre-incubated SENP8/Z-RLRGG-aminoluciferin, luciferase luminescence interference; inhibition, % at 12.5 µM; 6,200 compounds, 39% hits; AID 488919;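 active means mean inhibition above about 50% when retested at one dose, limit read from the data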;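 further: plate controls were DMSO wells with completed reaction for no effect and substrate without enzyme for full effect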
# An asterisk follows results filed as active; . = not tested or not shown.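 How the source made its calls, unless noted: active means mean inhibition above about 50% in the one-dose retest (limit read from the data); inactive means the rest.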
SMILES,UBC13 polyUb,SENP8 block-1,Apaf1 inhib,SENP6 block,SENP7 block,SENP8 block-2,SENP8 confirm,SENP6 conf,SENP7 conf,Casp3 select,SENP luc ctr
O=C(O)C1Nc2ccc(OC(F)(F)F)cc2C2C=CCC12 (stereo not given),-47,.,24,-29,-8,-6,.,.,.,.,.
CCCOC(=O)c1ccc(NC(=O)c2ccoc2C)cc1,2,17,6,95*,93*,89*,94*,95*,101*,92*,66*
CN(CC(=O)Nc1ccccc1C(F)(F)F)CC(=O)N1CCCCCC1,0,16,13,-14,-11,-16,.,.,.,.,.
Cc1ccc(NC(=O)c2cc3cccc([N+](=O)[O-])c3[nH]2)cc1,-8,15,-12,71*,89*,56*,57*,63*,96*,66*,55*
OC[C@@H]1CN(Cc2ccc(Cl)cc2)C[C@H](n2cnc3c(NC4CCC4)ncnc32)O1,.,20,.,.,.,.,.,.,.,.,.
O=C(CCCN1C(=O)S/C(=C/c2ccccc2)C1=S)Nc1ccc(C(=O)O)cc1,-18,12,2,66*,45,72*,11,52*,72*,46,20
Cc1cccc(NC(=S)NNC(=O)c2sccc2C)c1,-7,-14,2,83*,65*,43,56*,56*,75*,67*,64*
COc1ccc(NC(=S)Nc2cccc3ccccc23)cc1OC,-42,-376,83*,88*,63*,77*,4,11,4,1,3
COc1ccccc1-c1noc(-c2ccncc2)n1,3,18,-11,53*,51*,23,42,41,77*,76*,52*
COc1ccc(NC(=O)c2cccc3c(-c4ccc(O)c(OC)c4)coc23)cc1,.,0,.,.,.,.,.,.,.,.,.
O=[N+]([O-])c1ccc2nc(-c3ccccc3)oc2c1,-7,19,4,77*,71*,63*,54*,59*,78*,70*,22
CC(C)NCC(O)c1ccc(NS(C)(=O)=O)cc1 (stereo not given),8,5,-11,-3,7,0,.,.,.,.,.
COc1ccc(C(=O)Nc2cc(-c3ccc(C)cc3)no2)cc1,7,12,2,-16,1,-4,.,.,.,.,.
CCc1cc(=O)oc2c3c(cc(OCC(=O)NCc4ccncc4)c12)OC(C)(C)CC3,20,-206,-8,52*,-3,9,9,7,1,-2,-4
COC(=O)[C@]12CCCCC=C1N(Cc1ccco1)C(=O)[C@H](CC(=O)N1CCCCC1)C2,.,10,.,.,.,.,.,.,.,.,.
CCOC(=O)CN1C(=O)S/C(=C\c2ccc(-c3cccc(C(=O)O)c3C)o2)C1=O,-7,-181,-15,55*,35,48,49,48,52*,13,12
Cc1ccc(SCC(=O)NN2C(=O)c3ccccc3C2=O)cc1,6,19,3,1,4,0,.,.,.,.,.
C/C(=N\NC(=O)c1cc2ccccc2cc1O)c1ccc(C)o1,0,-229,5,84*,63*,68*,80*,78*,95*,90*,47
CO[C@H]1CN(C)C(=O)c2cc(NC(=O)C3CCCC3)ccc2OC[C@@H](C)NC[C@H]1C,.,14,.,.,.,.,.,.,.,.,.
COCCN1C[C@@H](CO)O[C@@H](n2cnc3c(NCCO)ncnc32)C1,.,5,.,.,.,.,.,.,.,.,.
COc1ccc(-c2nc(NC(=O)c3ccco3)sc2C)cc1,.,-41,.,.,.,.,.,.,.,.,.
O=C1N=C(c2ccccc2)S/C1=C\c1cccs1,-28,11,-8,-6,-5,-17,.,.,.,.,.
CS(=O)(=O)Nc1ccc(N2CCN(c3ccc(C(F)(F)F)cn3)CC2)nc1,-4,-209,7,-1,0,-10,.,.,.,.,.
CCCCNC(=O)c1nc(-c2cccnc2OC)oc1-c1ccc(Cl)cc1,.,-392,.,.,.,.,.,.,.,.,.
